Test results taken from ChEMBL document CHEMBL1932930, “Synthesis and biological assessment of novel 2-thiazolylhydrazones and computational analysis of their recognition by monoamine oxidase B” (Eur J Med Chem, 2012).

Legend:
[1] = substrate: NCCc1ccc(O)cc1; experiment: Activity of human recombinant MAO-A expressed in baculovirus infected BTI-TN-5B1-4 insect cells assessed as hydrogen peroxide production after 15 mins by fluorimetric method
Summary of the method: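 Microsomal hMAO-A (specific activity 150 nmol p-tyramine/min/mg protein), dosed to oxidize 165 pmol p-tyramine/min in controls. It was preincubated 15 min at 37 °C in 0.05 M sodium phosphate pH 7.4 with test drug, then started with 1 mM p-tyramine (final). H2O2 was read as Amplex Red/peroxidase resorufin fluorescence (ex 545/em 590) over 15 min at 37 °C, in the dark.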

[2] = substrate: NCCc1ccc(O)cc1; experiment: Activity of human recombinant MAO-B expressed in baculovirus infected BTI-TN-5B1-4 insect cells assessed as hydrogen peroxide production after 15 mins by fluorimetric method
Summary of the method: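 Microsomal hMAO-B (specific activity 22 nmol p-tyramine/min/mg protein), adjusted to oxidize 165 pmol p-tyramine/min in controls. It was preincubated 15 min at 37 °C with drug in 0.05 M sodium phosphate pH 7.4, then started with 1 mM p-tyramine (final). Resorufin fluorescence (ex 545/em 590) from Amplex Red/peroxidase was read over 15 min at 37 °C, in the dark. Controls used DMSO vehicle.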

B1: Amine oxidase [flavin-containing] A (Homo sapiens) (protein)
chain: MENQEKASIAGHMFDVVVIGGGISGLSAAKLLTEYGVSVLVLEARDRVGGRTYTIRNEHVDYVDVGGAYVGPTQNRILRLSKELGIETYKVNVSERLVQYVKGKTYPFRGAFPPVWNPIAYLDYNNLWRTIDNMGKEIPTDAPWEAQHADKWDKMTMKELIDKICWTKTARRFAYLFVNINVTSEPHEVSALWFLWYVKQCGGTTRIFSVTNGGQERKFVGGSGQVSERIMDLLGDQVKLNHPVTHVDQSSDNIIIETLNHEHYECKYVINAIPPTLTAKIHFRPELPAERNQLIQRLPMGAVIKCMMYYKEAFWKKKDYCGCMIIEDEDAPISITLDDTKPDGSLPAIMGFILARKADRLAKLHKEIRKKKICELYAKVLGSQEALHPVHYEEKNWCEEQYSGGCYTAYFPPGIMTQYGRVIRQPVGRIFFAGTETATKWSGYMEGAVEAGERAAREVLNGLGKVTEKDIWVQEPESKDVPAVEITHTFWERNLPSVSGLLKIIGFSTSVTALGFVLYKYKLLPRS
[1]
  Km: 514 µM
  Vmax: 0.301 µmol/min/mg

B2: Amine oxidase [flavin-containing] B (Homo sapiens) (protein)
chain: MSNKCDVVVVGGGISGMAAAKLLHDSGLNVVVLEARDRVGGRTYTLRNQKVKYVDLGGSYVGPTQNRILRLAKELGLETYKVNEVERLIHHVKGKSYPFRGPFPPVWNPITYLDHNNFWRTMDDMGREIPSDAPWKAPLAEEWDNMTMKELLDKLCWTESAKQLATLFVNLCVTAETHEVSALWFLWYVKQCGGTTRIISTTNGGQERKFVGGSGQVSERIMDLLGDRVKLERPVIYIDQTRENVLVETLNHEMYEAKYVISAIPPTLGMKIHFNPPLPMMRNQMITRVPLGSVIKCIVYYKEPFWRKKDYCGTMIIDGEEAPVAYTLDDTKPEGNYAAIMGFILAHKARKLARLTKEERLKKLCELYAKVLGSLEALEPVHYEEKNWCEEQYSGGCYTTYFPPGILTQYGRVLRQPVDRIYFAGTETATHWSGYMEGAVEAGERAAREILHAMGKIPEDEIWQSEPESVDVPAQPITTTFLERHLPSVPGLLRLIGLTTIFSATALGFLAHKRGLLVRV
[2]
  Km: 105 µM
  Vmax: 0.0289 µmol/min/mg
